Pf Dd2 inh: inhibitors of Plasmodium falciparum Dd2 growth; AID 1159554; activity change, % at 10 µM; actives 2.3% (n = 94,000); P. falciparum Dd2 growth, SYBR Green, 72 h; active compounds read low; in the data active = activity change below about -80%; inconclusive = no clear call, values can overlap the other calls
T cruzi growth-1: blocks T. cruzi growth in NIH3T3 culture; T. cruzi beta-gal in NIH3T3, GalScreen luminescence, 90 h; inhibition, % at 8.34 µM; actives 5.9% (n = 77,000);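 active = mean inhibition above about 93%, with at least 55% of replicates each passing it, limit read from the data, passing the limit was not always enough; inconclusive = only one of those two conditions holds; inactive = neither condition holds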
IDH1 R132H inh: blocks human IDH1 R132H reductase activity; diaphorase/resazurin fluorescence, 60 min; inhibition, % at 10 µM; actives 0.18% (n = 70,000); AID 624101; in the data active = inhibition above about 34%; inconclusive = no clear call, values can overlap the other calls; inactive = below about 11%;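 note: 0% = DMSO and 100% = no enzyme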
Target sequence (O75874 whole entry R132H): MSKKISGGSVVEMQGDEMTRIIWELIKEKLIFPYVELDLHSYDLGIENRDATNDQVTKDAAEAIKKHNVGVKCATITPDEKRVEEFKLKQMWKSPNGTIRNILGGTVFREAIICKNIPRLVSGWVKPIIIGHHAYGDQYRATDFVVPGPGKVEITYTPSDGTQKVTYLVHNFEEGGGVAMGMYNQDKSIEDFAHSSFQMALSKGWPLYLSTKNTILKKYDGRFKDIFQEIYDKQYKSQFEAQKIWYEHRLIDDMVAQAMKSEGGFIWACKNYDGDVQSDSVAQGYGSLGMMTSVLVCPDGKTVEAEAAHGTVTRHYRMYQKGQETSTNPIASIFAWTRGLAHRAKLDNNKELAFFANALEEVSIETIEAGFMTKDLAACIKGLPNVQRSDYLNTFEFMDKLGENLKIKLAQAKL
KDM4C inh: KDM4C (human) demethylase inhibition; Q9H3R0; GST-KDM4C 2-372, H3K9me3 peptide, LANCE TR-FRET; inhibition, % at 12.5 µM; actives 0.15% (n = 96,000); AID 720574;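 active = mean replicate inhibition above about 25%, with at least 55% of replicates also reaching it, limit read from the data, passing the limit was not always enough; inconclusive = only one of those two conditions met; inactive = neither condition met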
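Material: GST-tagged GASC-1 (JMJD2C) catalytic fragment, aa 2-372. Input: enzyme final amount 10 nM. Medium: HEPES buffer, pH 7.5, plus ascorbate. Reagent: H3K9me3 peptide substrate, Fe(II), 2-oxoglutarate. Doses: single dose. Times: reaction 30 min RT, detection step 1 h RT. Measured by: LANCE TR-FRET. Evaluation: Fall in 671/618 emission ratio as inhibition.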
T cruzi growth-2: Trypanosoma cruzi proliferation inhibition; T. cruzi beta-gal in NIH3T3, GalScreen luminescence, 90 h; inhibition, % at 8.35 µM; shares compounds with T cruzi growth-1; AID 651739; actives 72% (n = 5,600);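 active = mean replicate inhibition above about 95% and at least 55% of replicates individually reaching it, limit read from the data; inconclusive = only one of the two criteria is met; inactive = neither criterion is met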
T cruzi growth-3: Trypanosoma cruzi proliferation inhibition. AID 651740. actives 21% (n = 5,600). inhibition, % at 2.09 µM. shares compounds with T cruzi growth-1. T. cruzi beta-gal in NIH3T3, GalScreen luminescence, 90 h;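 active = mean inhibition above about 95%, with at least 55% of replicates also reaching it, limit read from the data; inconclusive = meets just one of the two conditions; inactive = meets neither condition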;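 note: plate controls were neutral control median for no effect and positive control median for full effect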
3T3 cytotox: kills mouse NIH/3T3 fibroblasts | actives 14% (n = 5,600) | shares compounds with T cruzi growth-1 | cytotoxicity (signal decrease), % at 8.35 µM | NIH/3T3 viability, CellTiter-Glo ATP luminescence, 90 h;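 active = mean signal decrease across replicates above about 35% based on untreated-well scatter, with enough replicates individually passing, limit read from the data; inconclusive = no rule stated though some were filed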;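 note: 0% = median of neutral control wells and 100% = median of positive control wells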
3T3 cytotox 2: kills mouse NIH/3T3 fibroblasts | shares compounds with T cruzi growth-1 | NIH/3T3 viability, CellTiter-Glo ATP luminescence, 90 h | inhibition, % at 24.9 µM | actives 56% (n = 5,600);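 active = mean loss of cell viability signal at or above a set limit, and enough replicates individually reaching it; inconclusive = meets only the mean limit or only the replicate share; inactive = meets neither condition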;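 note: 0% = median of neutral control wells and 100% = median of positive control wells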
An asterisk follows results filed as active; ? = inconclusive; / = no result shown. This is a sample that favours compounds with a hit; in the whole collection about 5.8% have one here.

SMILES	Pf Dd2 inh	T cruzi growth-1	IDH1 R132H inh	KDM4C inh	T cruzi growth-2	T cruzi growth-3	3T3 cytotox	3T3 cytotox 2
Cc1ccccc1-c1ccc2c(c1)O[C@H](CN(C)C(=O)Nc1ccccc1)[C@H](C)CN([C@H](C)CO)S2(=O)=O	-8.6	72.9	-3.0	-4.3	/	/	/	/
O=C(c1ccccc1F)N1CC[C@H]2[C@H](CO)Nc3ccc(-c4ccc(F)cc4)cc3[C@H]21	-3.0	98.5*	/	0.0	101.1*	99.4*	11.3	95.0*
COc1ccc(C#Cc2cnc3c(c2)C(=O)N([C@@H](C)CO)C[C@H](C)[C@@H](CN(C)C(=O)CC2CC2)O3)cc1	-66.8	96.8*	-4.4	-1.1	60.1	30.5	-7.7	25.5
COc1ccccc1-c1ccc2c(c1)O[C@H](CN(C)S(=O)(=O)c1ccccc1)[C@@H](C)CN([C@@H](C)CO)S2(=O)=O	-56.3	92.9*	/	/	95.1*	20.4	35.8*	46.5*
C[C@H]1CCCCO[C@H](CN(C)C(=O)Nc2ccc(F)cc2)[C@@H](C)CN([C@@H](C)CO)C(=O)c2cc(NC(=O)Cc3ccccc3)ccc2O1	-75.0	104.7*	/	-0.8	108.9*	69.3	-4.5	10.7
C[C@@H]1CN([C@@H](C)CO)C(=O)c2cc(NC(=O)Nc3cccc4ccccc34)ccc2O[C@@H](C)CCCCO[C@H]1CN(C)Cc1ccc(Cl)c(Cl)c1	-34.9	121.6*	-0.4	0.3	106.9*	106.0*	23.7	8.4
COc1cc(Br)cc(/C=N/NC(=O)c2cccc(C(=O)NO)c2)c1O	/	/	0.4	/	/	/	/	/
COc1ccccc1-c1ccc([C@H]2[C@@H](CO)N3CCCCN(C(=O)CN4CCOCC4)C[C@@H]23)cc1	18.8	?	/	0.5	76.5	71.3	27.3	64.8*
COc1ccc(NC(=O)C(=O)NCC(=O)Nc2ccc(C)cc2)cc1	/	/	2.7	/	/	/	/	/
COc1ccc(-c2ccc([C@H]3[C@@H](CO)N4CCCCN(S(=O)(=O)c5cccs5)C[C@H]34)cc2)cc1	-61.2	104.6*	/	0.2	105.7*	55.0	31.3	104.8*
COCC(=O)N1CCCCN2[C@H](C1)[C@H](c1ccc(-c3ccc(OC)cc3)cc1)[C@@H]2CO	12.2	79.4	/	1.3	/	/	/	/
CCCN1[C@@H]2c3ccc(C4=CCCCC4)c(=O)n3C[C@H]1[C@H](CO)[C@H]2C(=O)NCCc1ccncc1	-6.0	/	/	0.2	/	/	/	/
C[C@@H]1CN([C@@H](C)CO)S(=O)(=O)c2ccc(C#CCN(C)C)cc2O[C@@H]1CN(C)C(=O)C1CCCCC1	-10.8	/	2.5	3.2	/	/	/	/
O=C(O)c1cccc(NC(=O)c2cc(S(=O)(=O)N3CCOCC3)c(Cl)cc2Cl)c1	/	/	0.6	/	/	/	/	/
CCOC(=O)c1c(-c2ccccc2)csc1NC(=O)Cn1cnc2ccccc2c1=O	/	/	0.0	/	/	/	/	/
COc1ccc(-c2ccc([C@H]3[C@H]4CN(S(=O)(=O)c5cccs5)CCCCN4[C@H]3CO)cc2)cc1	-17.9	113.5*	/	-0.2	107.6*	94.2	-8.5	7.9
CCCC#Cc1ccc([C@H]2[C@H](CO)N3CCCCN(S(=O)(=O)Cc4ccccc4)C[C@@H]23)cc1	-34.0	97.3*	/	-2.2	101.4*	61.0	39.3*	104.1*
Cc1cccc(S(=O)(=O)N2CCCCN3[C@@H](CO)[C@H](c4ccc(-c5ccncc5)cc4)[C@@H]3C2)c1	-20.6	98.5*	/	-1.0	107.1*	64.6	29.0	46.2*
C[C@H](CO)N1C[C@H](C)[C@H](CN(C)C(=O)Nc2ccccc2)Oc2ncc(-c3cccc(C(F)(F)F)c3)cc2C1=O	-25.5	91.5	/	-0.7	/	/	/	/
Cc1noc(C)c1S(=O)(=O)N(C)C[C@@H]1OCCCC[C@@H](C)Oc2ccc(NS(=O)(=O)c3ccc(F)cc3)cc2C(=O)N([C@H](C)CO)C[C@H]1C	-65.7	?	-0.3	0.5	43.8	57.0	-19.4	-18.9
CCCNC(=O)N(C)C[C@@H]1Oc2cc(-c3ccncc3)ccc2S(=O)(=O)N([C@H](C)CO)C[C@@H]1C	-15.7	38.1	1.2	3.3	/	/	/	/

Screens from PubChem BioAssay.
